Experimental data: ChEMBL document CHEMBL1255440, “An antimicrobial peptide that targets DNA repair intermediates in vitro inhibits Salmonella growth within murine macrophages” (Antimicrob Agents Chemother, 2010)
Activity calls are given as the source filed them. No cut-off for these calls is given here.

How the values were obtained:
[1] = Cytotoxicity against mouse peritoneal macrophages assessed as dead cells at 100 uM by propidium iodide assay; format: cell-based; details: peritoneal macrophage cell
Method in brief: (§1)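 Cells seeded at 300,000/well and allowed to adhere, then given fresh DMEM with or without peptide for 24 h. Cells trypsinized, stained with a mammalian Live/Dead viability/cytotoxicity kit and analyzed by flow cytometry. Wilcoxon exact test.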

[2] = Cytotoxicity against mouse peritoneal macrophages assessed as metabolic activity upto 100 uM after 24 hrs by MTT assay; format: ADME, cell-based; details: peritoneal macrophage cell
Method in brief: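 Cells seeded at 40,000/well in 96-well plates, overnight 37°C 5% CO2, then treated 24 h in fresh DMEM. MTT (4 mg/ml stock in PBS) added for up to 3 h. Formazan solubilized overnight at 37°C in SDS/dimethylformamide/acid lysis buffer, OD read at 575 nm. Paired t tests.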

[3] = Drug uptake in mouse peritoneal macrophages assessed as total peptide concentration at 50 uM after 24 hrs at 37 degC by HPLC analysis; format: ADME, cell-based; details: peritoneal macrophage cell
Method in brief: (§2)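 Macrophages were elicited in 8–12-week-old female BALB/c mice with 4% thioglycolate i.p. and harvested by lavage 4 days later. Cells were seeded at 300,000 per well for 24 h, then given unlabeled peptide in DMEM for 24 h at 37°C. Lysates were run on reverse-phase HPLC at A280. Monomer (17.5 min) and dimer (17.75 min) peak areas were compared with a standard curve. Concentration assumed 1 pl per cell; values are means of three determinations.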

[4] = Drug uptake in mouse peritoneal macrophages assessed as dimer to monomer peptide ratio at 150 uM after 24 hrs at 37 degC by HPLC analysis; format: ADME, cell-based; details: peritoneal macrophage cell; method in brief: as §2
[5] = tested on: J774.A1; assay: Drug uptake in mouse J774A.1 cells assessed as dimer to monomer peptide ratio at 150 uM after 24 hrs at 4 degC by HPLC analysis; details: J774A.1, 24 h
[6] = tested on: J774.A1; assay: Drug uptake in mouse J774A1 cells assessed as dimer to monomer peptide ratio at 100 uM after 5 hrs at 37 degC by HPLC analysis; format: ADME, cell-based; details: j774.a1, 5 h
Method in brief: (§3)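 J774A.1 cells were incubated with unlabeled peptide for 5 or 24 h at 37°C or 4°C, washed in ice-cold PBS and lysed with NP-40 buffer. Lysates were run on reverse-phase HPLC with an acetonitrile/0.1% TFA gradient and A280 fractions. Monomer (~17.5 min) and dimer (~17.75 min) peak areas were compared against a standard curve. Intracellular mM was calculated using 300,000 cells and 1 pl/cell, with concentration expressed as monomer mass.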

[7] = tested on: Salmonella typhimurium; assay: Antibacterial activity against 1 MOI Salmonella enterica subsp. enterica serovar Typhimurium infected in mouse J774A1 cells assessed as reduction in bacterial growth at 50 uM after 24 hrs; format: functional, J774.A1; parameters: scale not given: the % may be the effect or the level left
Method in brief: (§4)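 J774A.1 cells or thioglycolate-elicited BALB/c peritoneal macrophages seeded at 200,000/well, overnight 37°C 5% CO2; infected with GFP strain SDT1416, 1 h invasion, washed, 1 h in DMEM with 15 μg/ml gentamicin. Then fresh DMEM plus 15 μg/ml gentamicin with or without peptide (DMSO vehicle) for 24 h at 37°C; macrophages lysed with 1% Triton X-100, plated on LB agar for CFU.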

[8] = tested on: Salmonella typhimurium; assay: Antibacterial activity against 1 MOI Salmonella enterica subsp. enterica serovar Typhimurium infected in mouse J774A1 cells assessed as reduction in bacterial growth after 24 hrs; format: functional, organism-based; details: J774.A1; method in brief: as §4
[9] = tested on: J774.A1; assay: Drug uptake in mouse J774A1 cells assessed as total peptide concentration at 150 uM after 5 hrs at 4 degC by HPLC analysis; format: ADME, cell-based; details: j774.a1, 5 h
Method in brief: (§5)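 J774A.1 cells were seeded at 300,000 per well and allowed to adhere for 24 h at 37°C in 5% CO2. Medium was replaced with DMEM containing unlabeled peptide, and cells were held at 37°C or 4°C. After three washes in ice-cold PBS, cells were lysed in NP-40 buffer and debris spun out. Reverse-phase HPLC was read at 280 nm. Peaks at 17.5 and 17.75 min were integrated against a standard curve. Intracellular mM was calculated from 300,000 cells at 1 pl each, using monomer mass.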

[10] = tested on: Salmonella typhimurium; assay: Antibacterial activity against 1 MOI Salmonella enterica subsp. enterica serovar Typhimurium infected in mouse J774A1 cells assessed as reduction in bacterial growth at 100 uM after 24 hrs; format: functional, J774.A1; parameters: scale not given: the % may be the effect or the level left; method in brief: as §4
[11] = Cytotoxicity against mouse peritoneal macrophages assessed as live cells at 100 uM by calcein AM assay; format: cell-based, Peritoneal macrophage cell; details: read-out: Activity; method in brief: as §1
[12] = Drug uptake in mouse peritoneal macrophages assessed as total peptide concentration at 100 uM after 24 hrs at 37 degC by HPLC analysis; format: ADME, cell-based; details: peritoneal macrophage cell; method in brief: as §2
[13] = tested on: J774.A1; assay: Drug uptake in mouse J774A.1 cells assessed as total peptide concentration at 150 uM after 24 hrs at 4 degC by HPLC analysis; details: J774A.1, 24 h
[14] = tested on: Salmonella typhimurium; assay: Antibacterial activity against 10 MOI Salmonella enterica subsp. enterica serovar Typhimurium G785 transfected with SOS-inducible beta-galactosidase reporter infected in mouse J774A1 cells assessed as bacterial number at 50 uM after 4 hrs postinfection; format: functional, J774.A1
Method in brief: (§6)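 J774A.1 cells infected at MOI 10 with sulA promoter-lacZ reporter strain G785 using the gentamicin-protection protocol, treated with peptide (DMSO vehicle controls) plus 15 μg/ml gentamicin for 4 or 24 h. Released bacteria were plated for colony counts in parallel, and were incubated with 33 μM C12FDG (with 0.2 mM EDTA) in LB for 2 h at 37°C. Flow cytometry gave % fluorescein-positive among LPS-antibody-positive particles; Wilcoxon exact test.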

[15] = tested on: Salmonella typhimurium; assay: Antibacterial activity against 1 MOI Salmonella enterica subsp. enterica serovar Typhimurium infected in mouse J774A1 cells assessed as reduction in bacterial growth at 2.5 times MIC; format: functional, organism-based; details: J774.A1; method in brief: as §4
[16] = tested on: Salmonella typhimurium; assay: Antibacterial activity against 1 MOI Salmonella enterica subsp. enterica serovar Typhimurium infected in mouse J774A1 cells assessed as fold reduction in bacterial growth at 100 uM after 24 hrs; format: functional, J774.A1; method in brief: as §4
[17] = tested on: J774.A1; assay: Drug uptake in mouse J774A1 cells assessed as dimer to monomer peptide ratio at 150 uM after 24 hrs at 37 degC by HPLC analysis; format: ADME, cell-based; details: j774.a1, 24 h; method in brief: as §3
[18] = tested on: J774.A1; assay: Drug uptake in mouse J774A1 cells assessed as dimer to monomer peptide ratio at 100 uM after 24 hrs at 37 degC by HPLC analysis; format: ADME, cell-based; details: j774.a1, 24 h; method in brief: as §3
[19] = tested on: Salmonella typhimurium; assay: Antibacterial activity against 10 MOI Salmonella enterica subsp. enterica serovar Typhimurium G785 transfected with SOS-inducible beta-galactosidase reporter infected in mouse J774A1 cells assessed as bacterial number at 100 uM after 4 hrs postinfection; format: functional, J774.A1; method in brief: as §6
[20] = tested on: Salmonella typhimurium; assay: Antibacterial activity against 1 MOI Salmonella enterica subsp. enterica serovar Typhimurium infected in mouse peritoneal macrophages assessed as reduction in bacterial growth at 100 uM after 24 hrs; format: functional; parameters: scale not given: the % may be the effect or the level left; method in brief: as §4
[21] = tested on: J774.A1; assay: Drug uptake in mouse J774A1 cells assessed as dimer to monomer peptide ratio at 100 uM after 5 hrs at 4 degC by HPLC analysis; format: ADME, cell-based; details: j774.a1, 5 h; method in brief: as §3
[22] = tested on: J774.A1; assay: Drug uptake in mouse J774A1 cells assessed as total peptide concentration at 50 uM after 5 hrs at 37 degC by HPLC analysis; format: ADME, cell-based; details: j774.a1, 5 h; method in brief: as §5
[23] = tested on: J774.A1; assay: Drug uptake in mouse J774A1 cells assessed as total peptide concentration at 100 uM after 5 hrs at 4 degC by HPLC analysis; format: ADME, cell-based; details: j774.a1, 5 h; method in brief: as §3

Drug uptake [3]: 2.5 mM
Ratio [4]: 11.4
Ratio [5]: 15.5
Ratio [6]: 2.6
Drug uptake [9]: 15.8 mM
Drug uptake [12]: 7.4 mM
Drug uptake [13]: 47.7 mM
Ratio [17]: 12.5
Ratio [18]: 2.9
Ratio [21]: 2.7
Drug uptake [22]: 0.9 mM
Drug uptake [23]: 7.7 mM
SMILES: N=C(N)NCCC[C@@H](NC(=O)[C@@H](CS)NC(=O)[C@@H](Cc1ccc(O)cc1)NC(=O)[C@@H](Cc1c[nH]c2ccccc12)NC(=O)[C@@H](CCCNC(=N)N)NC(=O)[C@H](N)Cc1c[nH]c2ccccc12)C(=O)O
Activity [1]: 3.1%
Activity [2]: Non-toxic
Activity [7]: 68.5%
Activity [8]: Dose-dependent effect
Activity [10]: 85.1%
viability at 100 µM [11]: 94.4%
Activity [14]: 57.1%
Activity [15]: Active
fold change (FC) [16]: > 100
Activity [19]: 19%
Activity [20]: 45%
